Screening data deposited in PubChem BioAssay by several laboratories.
PolyA inhibitor = yeast polyadenylation inhibition. AID 1875. S. cerevisiae SKY197-pL101 polyadenylation reporter, beta-gal luminescence; efflux-impaired pdr1/pdr3 knockout yeast; score 100 = 6 SD above DMSO. activity score, % at 12 µM. hit rate 0.02% among 300,000;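 active = lowest replicate activity score at least 50, where 100 means six control SD above control mean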;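 also: yeast exposed to compound for 9 h at 30 °C; higher score means more reporter readthrough which indicates perturbed polyadenylation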
Arr AP2 block = human beta-arrestin and AP2 interaction inhibition; hit rate 0.31% among 340,000; inhibition, % at 10 µM; AID 504490; FITC-arrestin peptide / GST-AP2 beads, flow cytometry; AP2 beta2 appendage carries R879A mutation;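 active = inhibition above a set limit, near 3 SD of compounds lacking own fluorescence, cut at about 54% in these data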;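 also: plate controls were DMSO wells for no effect and 5 µM unlabelled arrestin peptide for full effect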
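Measured by: flow cytometry, FL1 (488/535 nm); Material: AP2 appendage R879A on GSH beads; Evaluation: percent response; Timing: pre-incubation 12 min, peptide binding 1 h, room temperature; Also added: 50 nM FITC-arrestin peptide; Medium: PBS with 0.05% Tween 20 and 0.1% BSA.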
APOBEC3G inh = APOBEC3G (human) deaminase inhibition; Q9HC16; recombinant A3G, ssDNA deamination FAM/TAMRA fluorescence; inhibition, % at 20 µM; hit rate 0.28% among 330,000; AID 493012;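 active = inhibition of at least 40% at 20 µM, with no more than 30% in the related APOBEC3A deaminase screen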;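 also: plate controls were DMSO wells with A3G for no effect and wells lacking A3G enzyme for full effect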
AHR activator = activates the human aryl hydrocarbon receptor. activation, % at 5 µM. AID 2796. hit rate 2.5% among 320,000. AHR-responsive luciferase reporter cells, luminescence. P35869; in the data active = activation above about 47%;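 also: 0% = vehicle wells and 100% = reference agonist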
A3A deaminase = inhibitors of human APOBEC3A DNA deaminase; P31941; recombinant A3A, FAM/TAMRA ssDNA deamination fluorescence; inhibition, % at 20 µM; hit rate 0.41% among 330,000;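 active = at least 40% inhibition at 20 µM here, with at most 30% in a related deaminase screen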;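 also: plate controls were A3A with DMSO for no effect and wells lacking A3A enzyme for full effect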
Target sequence (P31941 whole entry, looked up): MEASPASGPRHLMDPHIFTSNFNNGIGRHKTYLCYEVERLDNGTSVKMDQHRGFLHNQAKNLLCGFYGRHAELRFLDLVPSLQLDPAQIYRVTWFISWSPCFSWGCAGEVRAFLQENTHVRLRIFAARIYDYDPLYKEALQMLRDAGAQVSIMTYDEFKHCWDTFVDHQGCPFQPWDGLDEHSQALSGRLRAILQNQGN
UCH37 inh = human UCH37 deubiquitinating enzyme inhibition | Q9Y5K5 | purified proteasome/UCH37, Ub-AMC cleavage fluorescence | inhibition, % (test concentration not listed) | hit rate 0.33% among 330,000 | AID 588478;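 active = mean inhibition over replicate wells above about 20%, limit read from the data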;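 also: 0% = compound-free wells with enzyme and 100% = wells lacking proteasome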
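assay system = human UCH37 enzyme supplied as purified proteasome complex | amount = proteasome at 0.15 nM in the dispensed enzyme solution | schedule = 30 min compound-proteasome preincubation then 25 min substrate reaction, room temperature | measured by = fluorescence, ex 355 nm, em 460 nm | benchmarks = no-proteasome wells (full inhibition) and compound-free wells (no inhibition)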
Numbers without * were called inactive; i = inactive; ? = inconclusive; . = no result given. Shown are actives, neighbours in structure and some others; about 3.4% of the full set was active somewhere.

SMILES	PolyA inhibitor	Arr AP2 block	APOBEC3G inh	AHR activator	A3A deaminase	UCH37 inh
COc1ccc(-c2noc(-c3ccccc3F)n2)cc1	1	23	-12	48*	-1	4
CC(C)NC(=O)CNc1ccc(C(F)(F)F)cc1[N+](=O)[O-]	-3	19	-2	52*	6	2
N#CCCn1c2ccccc2c2nc3ccccc3nc21	-30	33	-4	70*	-2	-23
C#CCOc1nc(Nc2cccc([N+](=O)[O-])c2)nc(OCC#C)n1	-12	33	-9	52*	-3	5
COC(=O)C/C=C/[C@@H](C)[C@@H](C=NO[C@@H](C)c1cn([C@H](CO)Cc2ccccc2)nn1)NS(=O)(=O)c1ccc(C)cc1	.	.	.	.	.	3
COc1cc(NC(=O)C2CCCCC2)c(OC)cc1NC(=O)c1ccccc1	2	-1	-10	54*	-4	2
Cc1ccc(N2C(=O)CS(=O)C(c3ccccc3)C2=O)cc1C (stereo not drawn)	-14	36	16	2	-2	1
COc1ccc(-c2c(-c3ccc(OC)nc3)c3ccccc3n2C)cc1	.	4	-1	63*	0	0
COc1ccc(C=NNC(=O)c2cccc(Br)c2)cc1COc1ccccn1	.	.	.	.	.	2
O=C(COc1ccc(Cl)cc1)OCC(=O)N1CCCCCC1	?	-5	-2	-3	-9	2
Cc1ccc[n+](/C(=C\C(=C=[N-])C#N)C(=O)c2ccc(Cl)cc2)c1	9	-3	-5	3	-8	21*
CCc1ccccc1NC(=O)c1cc2sccc2n1C	1	20	-9	64*	2	4
COc1ccc(N(CC(=O)Nc2ccc3c(c2)OCO3)S(=O)(=O)c2ccccc2)c(OC)c1	4	15	-5	63*	-4	1
O=C(Cc1ccc2c(c1)OCCO2)NN=Cc1ccco1	.	.	.	.	.	2
CCn1c(CNc2ccc(Cl)cc2)nnc1SCc1ccc(Cl)cc1	-61	-5	-5	12	-3	6
CCOc1ccc(NC(=S)Nc2cccc3ccccc23)cc1	3	-2	3	66*	-3	-1
COc1cccc(C(=O)NCCC2=CCCCC2)c1	4	25	-6	14	-2	25*
COc1ccc(OC)c(/C=N/NC(=O)c2cc3c(OC)c(OC)ccc3[nH]2)c1	-20	-3	-3	79*	-3	.
CC(=O)Nc1ccc(NC(=O)CSc2ncc(C(=O)Nc3ccc(Cl)cc3)c(=O)n2C)cc1	9	-4	-8	68*	-2	-19
N#CCCn1nc(-c2ccccc2)cc1Nc1ccccc1NC(=O)c1cccs1	-11	1	2	49*	2	3
CC(=NNC(=O)c1nnn(-c2nonc2N)c1-c1ccc2c(c1)OCO2)c1ccccc1	.	.	.	.	.	-2
COc1cc(C=c2sc3nc(-c4ccccc4)c(-c4ccccc4)n3c2=O)cc(OC)c1OC	.	.	.	.	.	6
CC(C)CCn1c(=O)c2ccccc2n2c(CCl)nnc12	1	3	-9	4	1	1
Cc1ccc(-c2cn3cccnc3n2)cc1NC(=O)c1c(-c2ccccc2Cl)noc1C	-25	-9	-10	48*	-3	i
Cc1ccc(C=NNC(=O)CN(Cc2ccccc2)S(=O)(=O)c2ccc3c(c2)OCCO3)cc1	.	.	.	.	.	5
SMILES	PolyA inhibitor	Arr AP2 block	APOBEC3G inh	AHR activator	A3A deaminase	UCH37 inh
OC(COc1ccc(Cl)cc1Cl)Cn1ccnc1 (stereo not drawn)	11	8	-3	47*	1	1
COc1ccc(OC)c(C=NNC(=O)Cn2ccnc2C)c1	.	.	.	.	.	i
C(=C\c1nc(N2CCCCCC2)c2ccccc2n1)/c1ccccc1	-6	0	-4	78*	-3	-13
N/C(=N\OC(=O)c1ccccc1Cl)c1ccccn1	-7	10	-6	52*	-2	3
COc1ccc(CC(=O)Nc2cccc(C(C)=NNC(=O)C3(C)CC3(Br)Br)c2)cc1 (stereo not drawn)	.	.	.	.	.	0
Cc1cccc(NC(=O)c2ccccc2NC(=O)c2ccco2)c1	4	-16	-6	46	-1	0
O=C(COc1ccccc1)NCC(=O)NN=Cc1ccccc1	.	.	.	.	.	6
O=C(c1cc2cc(Cl)ccc2[nH]1)N1CCc2ccccc2C1	-15	36	-2	31	0	4
Cc1[nH]c(=O)c(C#N)c2c1CCCC2	10	2	5	3	4	-19
